Results as given in ChEMBL document CHEMBL1152768, “4-Benzyloxy-gamma-sultone derivatives: discovery of a novel family of non-nucleoside inhibitors of human cytomegalovirus and varicella zoster virus” (J Med Chem, 2009).
Activity calls are given as the source filed them. The calls are words filed in the database; no cut-off is given here.

How the values were obtained:
[1] = test system: Human betaherpesvirus 5; experiment: Antiviral activity against HCMV Davis infected in human HEL cells assessed inhibition of virus-induced cytopathicity after 7 days postinfection; assay type: functional, organism-based; conditions: Human betaherpesvirus 5, Davis, 168 h
Procedure, shortened: (§1)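 HEL fibroblasts were infected at 100 PFU. After 2 h, residual virus was removed and medium with test compound was added at several concentrations, in duplicate. Cells were incubated 7 days at 37 °C, fixed with ethanol and stained with Giemsa.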

[2] = test system: Human alphaherpesvirus 3; experiment: Antiviral activity against thymidine kinase expressing Varicella zoster virus Oka infected in human HEL cells assessed reduction in viral plaque formation; assay type: functional, organism-based; conditions: Human alphaherpesvirus 3, Oka
Procedure, shortened: (§2)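 Confluent HEL cell monolayers were inoculated with VZV at 20 PFU per well. Residual virus was removed after 2 h, and compound was added at varying concentrations, in duplicate.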

[3] = Therapeutic index, ratio of CC50 for human HEL cells to EC50 for Varicella zoster virus; assay type: cell-based; conditions: read-out: Ratio CC50/EC50
Procedure, shortened: (§3)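 Index calculated as CC50 (HEL cell growth, 3 days, Coulter count) divided by EC50 from the HEL-cell antiviral assays: HCMV cytopathicity at 7 days for line 18, VZV plaque reduction at 5 days for line 19.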

[4] = Therapeutic index, ratio of CC50 for human HEL cells to EC50 for Human cytomegalovirus; assay type: cell-based; conditions: read-out: Ratio CC50/EC50; procedure, shortened: as §3
[5] = test system: Human alphaherpesvirus 3; experiment: Antiviral activity against thymidine kinase deficient Varicella zoster virus 07/1 infected in human HEL cells assessed reduction in viral plaque formation; assay type: functional, organism-based; conditions: Human alphaherpesvirus 3, HEL; procedure, shortened: as §2
[6] = test system: Human betaherpesvirus 5; experiment: Antiviral activity against HCMV AD169 infected in human HEL cells assessed inhibition of virus-induced cytopathicity after 7 days postinfection; assay type: functional, organism-based; conditions: Human betaherpesvirus 5, AD169, HEL, 168 h; procedure, shortened: as §1
[7] = Cytotoxicity against human HEL cells assessed as morphological alteration after 3 days; assay type: cell-based
Procedure, shortened: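 HEL cultures were examined under the microscope. MCC was recorded as the compound concentration causing a microscopically detectable alteration of normal cell morphology.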

[8] = Cytotoxicity against human HEL cells assessed as reduction of growth after 3 days; assay type: cell-based
Procedure, shortened: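 HEL cells were seeded at 5 × 10³ cells/well and grown 24 h before compound was added at different concentrations. After 3 days at 37 °C, cells were counted with a Coulter counter. CC50, the concentration halving growth relative to untreated controls, was read from plots of cell number (% of control) against concentration.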

[9] = test system: Mammalian orthoreovirus 3; experiment: Antiviral activity against Reovirus 3 infected in african green monkey Vero cells; assay type: functional, organism-based
[10] = test system: Vaccinia virus; experiment: Antiviral activity against Vaccinia virus infected in human HEL cells; assay type: functional, organism-based; conditions: Orthopoxvirus vaccinia
[11] = test system: Vesicular stomatitis virus; experiment: Antiviral activity against VSV infected in human HeLa cells; assay type: functional, organism-based
[12] = test system: Coxsackievirus B4; experiment: Antiviral activity against Coxsackievirus B4 infected in african green monkey Vero cells; assay type: functional, organism-based
[13] = test system: Respiratory syncytial virus; experiment: Antiviral activity against RSV infected in human HeLa cells; assay type: functional, organism-based
[14] = test system: Human alphaherpesvirus 1; experiment: Antiviral activity against HSV1 KOS infected in human HEL cells; assay type: functional, organism-based
[15] = test system: Punta Toro virus; experiment: Antiviral activity against Punta Toro virus infected in african green monkey Vero cells; assay type: functional, organism-based
[16] = test system: Human alphaherpesvirus 2; experiment: Antiviral activity against HSV2 infected in human HEL cells; assay type: functional, organism-based
[17] = test system: Human alphaherpesvirus 1; experiment: Antiviral activity against acyclovir-resistant […]-deficient HSV1 infected in human HEL cells; assay type: functional, organism-based
[18] = test system: Coxsackievirus B4; experiment: Antiviral activity against Coxsackievirus B4 infected in human HeLa cells; assay type: functional, organism-based
[19] = test system: Sindbis virus; experiment: Antiviral activity against Sindbis virus infected in african green monkey Vero cells; assay type: functional, organism-based
[20] = test system: Vesicular stomatitis virus; experiment: Antiviral activity against VSV infected in human HEL cells; assay type: functional, organism-based
[21] = test system: Human alphaherpesvirus 3; experiment: Antiviral activity against Varicella zoster virus YS infected in human HEL cells assessed reduction in viral plaque formation; assay type: functional, organism-based; conditions: Human alphaherpesvirus 3, YS
[22] = test system: Human respirovirus 3; experiment: Antiviral activity against Parainfluenza virus 3 infected in african green monkey Vero cells; assay type: functional, organism-based
[23] = test system: Human alphaherpesvirus 3; experiment: Antiviral activity against Varicella zoster virus YSR infected in human HEL cells assessed reduction in viral plaque formation; assay type: functional, organism-based; conditions: Human alphaherpesvirus 3, YSR
[24] = test system: Human betaherpesvirus 5; experiment: Antiviral activity against cidofovir HCMV AD169 clone 5 infected in human HEL cells assessed as inhibition of virus-induced cytopathicity; assay type: functional, organism-based; conditions: Human betaherpesvirus 5, AD169, HEL
[25] = test system: Human betaherpesvirus 5; experiment: Antiviral activity against wild type HCMV Davis infected in HEL cells assessed as inhibition of virus-induced cytopathicity; assay type: functional, organism-based; conditions: Human betaherpesvirus 5, Davis
Procedure, shortened: (§4)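 HEL fibroblast cultures infected at 100 PFU input. After 2 h, residual virus was removed and compound-containing medium was added at varying concentrations, in duplicate. Cells were incubated 7 days at 37 °C, ethanol-fixed and Giemsa-stained, and cytopathicity was scored microscopically.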

[26] = test system: Human betaherpesvirus 5; experiment: Antiviral activity against wild type HCMV AD169 infected in HEL cells assessed as inhibition of virus-induced cytopathicity; assay type: functional, organism-based; conditions: Human betaherpesvirus 5, AD169, HEL; procedure, shortened: as §4
[27] = test system: Human betaherpesvirus 5; experiment: Antiviral activity against ganciclovir-resistant HCMV AD169 clone 4 infected in HEL cells assessed as inhibition of virus-induced cytopathicity; assay type: functional, organism-based; conditions: Human betaherpesvirus 5, AD169, HEL
[28] = test system: Human betaherpesvirus 5; experiment: Antiviral activity against HPMPA-resistant HCMV AD169 clone 2 mutant infected in HEL cells assessed as inhibition of virus-induced cytopathicity; assay type: functional, organism-based; conditions: Human betaherpesvirus 5, AD169, HEL
[29] = test system: Human betaherpesvirus 5; experiment: Antiviral activity against acyclovir-resistant HCMV AD169 clone 1 infected in HEL cells assessed as inhibition of virus-induced cytopathicity; assay type: functional, organism-based; conditions: Human betaherpesvirus 5, AD169, HEL
[30] = test system: Human betaherpesvirus 5; experiment: Antiviral activity against PMEDAP-resistant HCMV AD169 clone 4 infected in HEL cells assessed as inhibition of virus-induced cytopathicity; assay type: functional, organism-based; conditions: Human betaherpesvirus 5, AD169, HEL
[31] = test system: Human betaherpesvirus 5; experiment: Antiviral activity against foscarnet-resistant HCMV AD169 clone C infected in HEL cells assessed as inhibition of virus-induced cytopathicity; assay type: functional, organism-based; conditions: Human betaherpesvirus 5, AD169, HEL

O=S1(=O)C=C(OCc2ccccc2)C(Cc2ccccc2)(Cc2ccccc2)O1
EC50 [1]: > 50 µM
EC50 [2]: > 5 µM
selectivity ratio [3]: ≤ 4
selectivity ratio [4]: ≤ 4
EC50 [5]: 5 µM
EC50 [6]: 50 µM
MCC at 72 h [7]: 200 µM
CC50 at 72 h [8]: 200 µM

CCC1(Cc2ccccc2)OS(=O)(=O)C=C1OCCc1ccccc1 (racemic)
Activity [9]: inactive
EC50 [1]: 9.3 µM
Activity [10]: inactive
Activity [11]: inactive
Activity [12]: inactive
EC50 [2]: 5.7 µM
Activity [13]: inactive
Activity [14]: inactive
EC50 [5]: 7.5 µM
Activity [15]: inactive
Activity [16]: inactive
Activity [17]: inactive
EC50 [6]: 6.9 µM
Activity [18]: inactive
Activity [19]: inactive
MCC at 72 h [7]: ≥ 20 µM
CC50 at 72 h [8]: 48 µM
Activity [20]: inactive

CCC1(Cc2ccccc2)OS(=O)(=O)C=C1OCc1ccc(OC)cc1 (racemic)
Activity [9]: inactive
EC50 [1]: 142 µM
Activity [10]: inactive
Activity [11]: inactive
Activity [12]: inactive
EC50 [2]: 120 µM
Activity [13]: inactive
Activity [14]: inactive
EC50 [5]: 106 µM
Activity [15]: inactive
Activity [16]: inactive
Activity [17]: inactive
EC50 [6]: 200 µM
Activity [18]: inactive
Activity [19]: inactive
MCC at 72 h [7]: ≥ 200 µM
CC50 at 72 h [8]: > 200 µM
Activity [20]: inactive

CCC1(Cc2ccccc2)OS(=O)(=O)C=C1OCc1ccccc1 (racemic)
EC50 [21]: 3.6 µM
Activity [9]: inactive
EC50 [1]: 9.3 µM
Activity [10]: inactive
Activity [22]: inactive
Activity [11]: inactive
Activity [12]: inactive
EC50 [2]: 6.4 µM
Activity [13]: inactive
Activity [14]: inactive
selectivity ratio [3]: ≥ 5
selectivity ratio [4]: ≥ 5
EC50 [5]: 5.6 µM
Activity [15]: inactive
Activity [16]: inactive
Activity [17]: inactive
EC50 [6]: 13 µM
Activity [18]: inactive
Activity [19]: inactive
MCC at 72 h [7]: ≥ 50 µM
CC50 at 72 h [8]: 200 µM
Activity [20]: inactive

CCC1(Cc2ccccc2)OS(=O)(=O)C=C1OCc1ccc(F)cc1 (racemic)
EC50 [21]: 10.4 µM
EC50 [1]: 7 µM
EC50 [2]: 8.6 µM
EC50 [23]: 9.3 µM
EC50 [5]: 8.6 µM
EC50 [6]: 15 µM
MCC at 72 h [7]: ≥ 50 µM
CC50 at 72 h [8]: > 50 µM

CCC1(Cc2ccccc2)OS(=O)(=O)C=C1OCc1ccccc1Cl (racemic)
EC50 [21]: > 5 µM
EC50 [1]: > 4 µM
EC50 [2]: 8.7 µM
EC50 [5]: 10 µM
EC50 [6]: > 4 µM
MCC at 72 h [7]: ≥ 20 µM
CC50 at 72 h [8]: 38 µM

CCC1(Cc2ccccc2)OS(=O)(=O)C=C1OCc1ccc(Cl)cc1 (racemic)
EC50 [24]: 11 µM
EC50 [21]: 10 µM
EC50 [25]: 11 µM
EC50 [26]: 11 µM
Activity [9]: inactive
EC50 [1]: 9.7 µM
Activity [10]: inactive
Activity [11]: inactive
Activity [12]: inactive
EC50 [2]: 7.6 µM
EC50 [27]: 11 µM
Activity [13]: inactive
Activity [14]: inactive
EC50 [28]: 9.9 µM
EC50 [5]: 5.7 µM
Activity [15]: inactive
Activity [16]: inactive
Activity [17]: inactive
EC50 [29]: 1.1 µM
EC50 [6]: 10.4 µM
Activity [18]: inactive
Activity [19]: inactive
MCC at 72 h [7]: ≥ 50 µM
CC50 at 72 h [8]: > 200 µM
EC50 [30]: 12 µM
Activity [20]: inactive
EC50 [31]: 9.6 µM
